ZTA counter: counter-screen for EBNA-1 inhibitors: inhibitors of Epstein-Barr virus ZTA | 0.15% of 320,000 active | AID 2234 | P03206 | ZTA-DNA binding, fluorescence polarization | inhibition, % at 11 µM; in the data active = inhibition above about 33%
Target sequence (P03206 whole entry, looked up): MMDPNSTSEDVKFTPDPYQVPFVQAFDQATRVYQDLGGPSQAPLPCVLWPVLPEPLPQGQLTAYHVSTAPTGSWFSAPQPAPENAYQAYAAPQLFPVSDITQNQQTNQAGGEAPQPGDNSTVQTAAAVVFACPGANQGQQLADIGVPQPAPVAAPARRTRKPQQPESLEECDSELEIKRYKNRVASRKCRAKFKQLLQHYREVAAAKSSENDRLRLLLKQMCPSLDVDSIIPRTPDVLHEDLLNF
NS3 helicase inh: HCV NS3 helicase inhibition. NS3 helicase DNA unwinding, Cy5 molecular beacon fluorescence. inhibition, % at 10.9 µM. 0.56% of 290,000 active. AID 1800;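 active = inhibition above the mean of all tested compounds plus 3 SD, set per campaign, cut at about 35% in these data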;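 note: 0% = DMSO wells and 100% = thioflavine S control wells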
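assay system = NS3 helicase fragment of HCV | buffer or medium = MOPS pH 6.5, MgCl2, DTT, Tween20, BSA | timing = 60 min unwinding reaction at 25 °C after ATP addition | signal = Cy5 beacon fluorescence read at start and 1 h | read-out basis = % inhibition of unwinding | control set = low DMSO, high thioflavine S at 110 µM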
GRIN3A LBD mod: modulators (binders) of human NR3A ligand-binding domain; NR3A LBD differential scanning fluorimetry, Tm shift; 0% = protein alone, 100% = glycine-bound protein; Tm shift relative to glycine control, % at 25 µM; 2.5% of 340,000 active; AID 1259313;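 active = melting temperature shift of at least 10% of the positive control shift, at one fixed dose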
EBNA-1 inhibitor: blocks EBNA-1 binding to DNA; inhibition, % at 14.8 µM; 0.34% of 300,000 active; EBNA-1 DNA binding, fluorescence polarization; in the data active = inhibition above about 28%
DNA FID counter-1: fluorescent intercalator displacement, NS3 helicase counter-screen; DNA fluorescent intercalator displacement, fluorescence; inhibition, % at 7.9 µM; 0.17% of 290,000 active; AID 1845;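 note: 0% = vehicle and 100% = reference compound; higher means more ethidium bromide displaced from hairpin DNA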
FGF22 binding-1: binders of recombinant human FGF22 by thermal shift. Q9HCT0. SYPRO orange fluorescence; percent of sucrose octasulfate shift, DMSO zero. activity (Tm shift, normalised), % at 9.99 µM. 1.5% of 340,000 active. AID 651658;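 active = mean Tm shift, scaled 0 neutral to 100 positive control, at about 1.3% or above, every replicate too, limit read from the data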
Target sequence (Q9HCT0 whole entry, looked up): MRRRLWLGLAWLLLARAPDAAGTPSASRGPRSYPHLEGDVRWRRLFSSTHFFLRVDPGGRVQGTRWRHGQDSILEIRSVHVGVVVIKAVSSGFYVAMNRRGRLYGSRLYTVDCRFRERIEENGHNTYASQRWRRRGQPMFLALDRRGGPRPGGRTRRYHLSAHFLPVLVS
NS3 hel confirm: confirmation of Hepatitis C virus NS3 helicase inhibitors; inhibition, % at 10.9 µM; 31% of 1,600 active; NS3 helicase DNA unwinding, Cy5 molecular beacon fluorescence; shares compounds with NS3 helicase inh;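 active = inhibition above the mean of all tested compounds plus 3 SD, cutoff set per campaign, cut at about 36% in these data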
DNA FID counter-2: displaces DNA intercalator in HCV helicase counter-screen. shares compounds with NS3 helicase inh. DNA fluorescent intercalator displacement, fluorescence. inhibition, % at 7.9 µM. 4% of 1,600 active. AID 1945;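 note: 0% = vehicle and 100% = reference compound; higher means more displacement of ethidium bromide from the DNA hairpin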
EBNA-1 inh conf: EBNA-1 (EBV) inhibition, confirmation. shares compounds with EBNA-1 inhibitor. Recombinant EBNA-1 DBD, Cy5-DNA fluorescence polarization. inhibition, % at 14.8 µM. 35% of 830 active. AID 2292;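 active = mean inhibition across replicates above a set limit taken from the earlier primary screen, cut at about 28% in these data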;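 note: plate controls were EBNA-1 protein with DMSO for no effect and wells lacking EBNA-1 for full effect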
ZTA counter trip: ZTA (EBV) inhibition, triplicate counter-screen; shares compounds with EBNA-1 inhibitor; Zta-ZRE DNA binding, Cy5 fluorescence polarization; inhibition, % at 11.1 µM; 830 tested, under 10 active;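 active = mean inhibition over triplicates above a set limit taken from the primary EBNA-1 screen, cut at about 37% in these data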;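 note: purified full length Zta protein with Cy5 labeled ZRE DNA probe; 0% = Zta with DMSO and 100% = wells lacking Zta protein; inhibitors lower polarization by freeing the labeled DNA probe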
FGF22 binding-2: binders of human FGF22 by thermal shift; shares compounds with FGF22 binding-1; recombinant FGF22 thermal shift, SYPRO orange fluorescence; thermal shift activity, °C (ΔTm) at 38 µM; 2% of 1,000 active; AID 720646;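 active = fitted rise in melting shift crosses a set limit at or below the top valid dose tested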
TSA no protein: shows thermal shift signal without protein, FGF22 counter-screen; AID 743019; 2% of 1,000 active; compound-only SYPRO orange thermal shift counter-screen, no protein; shares compounds with FGF22 binding-1; AC50, µM (doses to about 38 µM);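 active = rising signal whose fitted curve reaches the 0.54 level within the top valid dose, showing a melting point, actives reach about 13 µM in these data; inactive = the rest, including activity in the opposite direction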; note: value is where the raw curve crosses a fixed level and not half-maximal
Active calls of the source: *; i = inactive; / = no result shown. The list is not random: actives were taken first. Their share in the collection is about 3.6%. Cut-off read from the data, not from the text of the source, unless noted: active = inhibition above about 37%; inactive = the rest.

SMILES	ZTA counter	NS3 helicase inh	GRIN3A LBD mod	EBNA-1 inhibitor	DNA FID counter-1	FGF22 binding-1	EBNA-1 inh conf	ZTA counter trip	others
Clc1ccc(-c2cn3ccccc3n2)cc1	-10	-6	2	-5	-3	0	/	/
Cc1cccc(-c2ccc([C@@H]3[C@@H](CO)N4CCCCN(S(=O)(=O)c5cccs5)C[C@@H]34)cc2)c1	/	/	/	/	/	-1	/	/
COc1cc(C(=O)NNC(=S)NC(=O)/C=C/c2ccccc2)cc(OC)c1OC	-4	8	-7	77*	-22	0	35*	4
CCc1nnc(NC(=O)CSc2ccc(-c3nc4ccc(C)cc4[nH]3)cn2)s1	-6	-7	-3	45*	0	/	15	-2
CC(=O)Nc1ccc(/C=C/c2nc(-c3ccccc3O)n[nH]2)cc1	1	-6	21*	45*	-9	0	-6	1
CCCNC(=O)N1CCC2(CC1)CN(C(=O)CC)[C@H](CO)c1[nH]c3cc(OC)ccc3c12	/	/	/	/	/	0	/	/
C[C@@H]1CN([C@@H](C)CO)C(=O)c2ccccc2-c2ccccc2CO[C@H]1CN(C)S(=O)(=O)c1ccc(C(F)(F)F)cc1	/	/	/	/	/	0	/	/
COCC#Cc1ccc2c(c1)O[C@@H](CN(C)CC1CCOCC1)[C@H](C)CN([C@H](C)CO)S2(=O)=O	/	/	/	/	/	0	/	/
CCn1c(=O)c(C(=O)NCc2ccc(OC)c(OC)c2)c(O)c2ccccc21	-1	3	1	30*	-3	/	-2	1
CCSC1=N/C(=C\c2ccc3c(c2)OCO3)C(=O)S1	10	2	3	-8	-3	/	/	/
Cc1ccc(C(NC(=O)N2CCOCC2)C(Cl)Cl)cc1F (configuration not stated)	12	-2	1	-2	-2	/	/	/
COCC(=O)N1CC2(C1)[C@H](c1ccc(-c3ccc(F)cc3)cc1)[C@@H](CO)N2C(C)=O	/	/	/	/	/	0	/	/
COc1ccc(CNC(=O)Nc2ccc(C)cc2C)cc1	0	9	-1	63*	1	0	28*	-1
CC(=O)Nc1ccc(NC(=O)c2cc(=O)c3cc(C)c(C)cc3o2)cc1	0	1	12*	73*	-22	0	35*	2
C[C@H]1CN([C@@H](C)CO)C(=O)Cc2cc(NC(=O)CCCN(C)C)ccc2O[C@@H]1CN(C)S(=O)(=O)c1ccccc1	/	/	/	/	/	0	/	/
CCOc1ccc(N(CC(=O)NCCSc2ccccn2)S(C)(=O)=O)cc1	3	-1	2	-8	-6	/	/	/
CCOC(=O)N1CCc2c(sc(NC(=O)C3COc4ccccc4O3)c2C(N)=O)C1 (configuration not stated)	13	-4	-3	29*	-28	29*	56*	7	FGF22 binding-2=-0.11;TSA no protein=i
CNC[C@H]1Oc2ccc(NS(=O)(=O)c3c(C)noc3C)cc2C(=O)N([C@@H](C)CO)C[C@@H]1C	/	/	/	/	/	0	/	/
O=C(Nc1ccc2oc(-c3ccc4ccccc4c3)nc2c1)c1ccc2c(c1)OCCO2	12	5	10*	31*	-1	/	25	9
Cc1c(Cl)cccc1NC(=O)c1ccc(OCC(=O)NCc2ccccc2)cc1	-2	-8	-20	33*	-9	0	44*	14
CCCN1Cc2cccc(C(=O)Nc3ccc(-c4nc5ccccc5[nH]4)cc3)c2C1=O	-6	7	-9	58*	-2	/	51*	3
Cc1noc(C)c1NC(=O)Nc1ccc2c(c1)C(=O)N(C)[C@H]1CC[C@H](CC(=O)Nc3ccccc3F)O[C@@H]1CO2	/	/	/	/	/	0	/	/
O=C(CSc1nccc(-c2cccs2)n1)Nc1cccc(Cl)c1Cl	1	-3	-1	4	-4	0	/	/
O=C(CCCN1C(=O)/C(=C/c2cccs2)SC1=S)NNC(=O)c1ccccc1O	20	4	12*	40*	3	/	20	8
COc1cccc(CN2CCCCN3[C@H](C2)[C@H](c2ccc(-c4cccnc4)cc2)[C@@H]3CO)c1	/	/	/	/	/	0	/	/
SMILES	ZTA counter	NS3 helicase inh	GRIN3A LBD mod	EBNA-1 inhibitor	DNA FID counter-1	FGF22 binding-1	EBNA-1 inh conf	ZTA counter trip	others
CCOC(=O)c1ccc(N/C=C\C(=O)c2cccc(OC)c2)cc1	-1	0	-4	-3	-6	/	/	/
COc1ccccc1C(=O)N/N=C/c1ccc2c(c1)OCO2	-3	5	0	-6	-8	0	/	/
COc1ccc(NC(C)=O)cc1S(=O)(=O)N1CCn2cccc2C1C (configuration not stated)	4	/	0	/	/	0	/	/
CCc1ccc(/C=C2/C(=O)N(c3ccccc3)C(=S)N2CC(=O)OC)s1	8	8	4	41*	-2	/	21	1
O=C(Nc1ccccc1)N1C[C@H]2[C@@H](c3ccccc31)[C@H](CO)N2C(=O)Cc1ccccn1	/	/	/	/	/	0	/	/
NS(=O)(=O)c1cc(C(=O)NC2CCSc3ccccc32)ccc1Cl (configuration not stated)	7	84*	7	18	-10	1.8*	/	/	NS3 hel confirm=74*;DNA FID counter-2=2;FGF22 binding-2=0.068;TSA no protein=i
Nc1c(C(=O)Nc2ccc3c(c2)OCCO3)nnn1Cc1cccc(Br)c1	-1	/	-4	36*	/	0	30*	1
Cc1ccc2nc(-c3cccc(NC(=O)c4ccc5c(c4)OCCO5)c3)oc2c1	19	-2	1	35*	5	/	23	7
CCC1=NN2C(=N)/C(=C\c3ccc(SCc4ccco4)o3)C(=O)N=C2S1	10	23	-8	-1	-16	/	/	/
COc1ccccc1Nc1c2c(nc3ccccc13)CCC2	-6	-8	0	-6	-8	0	/	/
NC(=O)c1cc(-c2ccccc2)sc1NC(=O)Cc1ccc(S(=O)(=O)N2CCOCC2)s1	-5	-9	1	31*	-5	/	53*	3

High-throughput results: PubChem, several laboratories
